# ABHD4 inh: inhibitors of mouse ABHD4; purified mABHD4, FP-Rh probe fluorescence polarization; actives 0.54% (n = 370,000); Q8VD66; inhibition, % at 8.92 µM; AID 720543;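 active = inhibition exceeding the mean over every tested compound plus 3 SD, cut at about 30% in these data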
#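 assay system = mABHD4 protein | compound dosing = single nominal dose of 8.92 µM, 0.89% DMSO final | read-out basis = percent inhibition of probe binding, normalized to plate controls | schedule = Enzyme–compound pre-incubation 45 min, then probe 60 min, both 25 °C | detection = fluorescence polarization, excitation 525 nm, emission 598 nm, BODIPY TMR filters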
# SIAE inh: blocks human sialic acid acetylesterase. Q9HAT2. SIAE FP-Rh probe binding, fluorescence polarization. inhibition, % at 9.66 µM. actives 0.69% (n = 370,000). AID 1053197;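 active = inhibition above a cutoff: mean of compounds within the control limits plus 3 SD of those, cut at about 17% in these data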
# TCR CD3 inh: inhibitors of human TCR-CD3 interaction; TAMRA-labeled TCR probe fluorescence, biochemical; inhibition, % at 9.4 µM; actives 0.37% (n = 360,000); AID 651800;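 note: recombinant mutant TCR 2C K166C tagged with TAMRA read by polarization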
# rCAG binder: r(CAG) repeat RNA binding; TO-PRO-1 dye displacement fluorescence; inhibition, % at 3 µM; actives 1.3% (n = 370,000);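 active = inhibition above the plate cutoff, the mean of all test compounds on that plate plus 3 SD, cut at about 35% in these data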;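 note: higher means more dye released from RNA so lower well fluorescence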
# HTRA1 inhibitor: HTRA1 (human) protease inhibition; recombinant HTRA1, FP-rhodamine activity-based probe, fluorescence polarization; inhibition, % at 5.96 µM; Q92743; actives 0.5% (n = 340,000); in the data active = inhibition above about 36%
# Target sequence (Q92743 whole entry, looked up): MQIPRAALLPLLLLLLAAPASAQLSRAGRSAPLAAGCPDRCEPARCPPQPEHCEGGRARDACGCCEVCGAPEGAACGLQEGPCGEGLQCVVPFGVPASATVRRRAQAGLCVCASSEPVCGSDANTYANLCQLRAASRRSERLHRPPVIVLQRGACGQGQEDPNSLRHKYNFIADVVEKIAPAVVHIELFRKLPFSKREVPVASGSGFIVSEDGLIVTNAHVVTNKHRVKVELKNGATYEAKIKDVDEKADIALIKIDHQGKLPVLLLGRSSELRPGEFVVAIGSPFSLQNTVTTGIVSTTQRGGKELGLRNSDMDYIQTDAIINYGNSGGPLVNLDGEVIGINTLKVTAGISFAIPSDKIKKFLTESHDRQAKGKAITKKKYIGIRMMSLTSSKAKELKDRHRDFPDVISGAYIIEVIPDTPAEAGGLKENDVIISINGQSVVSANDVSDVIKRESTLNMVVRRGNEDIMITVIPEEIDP
# BSA TAMRA ctr: interferes with TAMRA-BSA probe, flagging TCR-CD3 hits; shares compounds with TCR CD3 inh; TAMRA-labeled BSA probe fluorescence counterscreen; inhibition, % at 9.4 µM; actives 10% (n = 1,200); in the data active = inhibition above about 23%
# TCR-CD3 inh conf: confirmation of human TCR-CD3 interaction inhibitors; shares compounds with TCR CD3 inh; TAMRA-labeled TCR probe fluorescence binding assay; inhibition, % at 9.4 µM; actives 48% (n = 1,200); AID 652036
# A number is an active result; 0 = inactive; - = not tested or not shown. Rows were chosen to be rich in hits. Some 2.5% of all compounds tested hit in one or more screens of this group. Cut-off read from the data, not from the text of the source, unless noted: active = inhibition above about 19%; inactive = the rest.
SMILES,ABHD4 inh,SIAE inh,TCR CD3 inh,rCAG binder,HTRA1 inhibitor,BSA TAMRA ctr,TCR-CD3 inh conf
C[C@@H]1Cn2cnc(C(=O)N3CCN(C(=O)OC(C)(C)C)CC3)c2C(=O)N1,0,0,20,0,-,0,0
CC(OC(=O)c1cc(S(=O)(=O)N(C)C)ccc1N1CCCC1)C(=O)NCc1ccccc1 (stereo unspecified),0,0,0,0,0,-,-
O=C(CCn1c2c(c3ccccc31)CCCC2)NNC(=O)c1ccccc1Cl,0,0,0,0,0,-,-
COc1ccc(C(=O)NNC(=O)COc2ccc(Cl)cc2)c(OC)c1,0,0,25,0,0,0,24
CN1OC[C@@H]2CN(Cc3ccccc3)[C@H](c3cccc(-c4ccc(C#N)cc4)c3)C[C@@H]21,0,0,24.0,0,0,0,0
COc1cc(NC(=O)c2c(F)cccc2F)nc(OC)n1,-,-,-,-,0,-,-
C/C(=N\NC(=O)c1nnn(-c2nonc2N)c1CN(C)c1ccccc1)c1ccccc1O,0,0,41,0,0,0,29
COc1cc(C2NC(=O)CCC2[N+](=O)[O-])cc(OC)c1OC (stereo unspecified),0,0,22.6,0,0,0,0
O=C(OCC(=O)N1CCCc2ccccc21)c1ccc(Br)o1,0,0,0,0,0,-,-
CC12CC(c3ccccc3O1)N(C(=O)c1ccco1)C(=S)N2c1ccccc1 (stereo unspecified),0,0,0,0,0,-,-
Nc1ccc2nc(-c3cccc(-c4nc5ccc(N)cc5[nH]4)n3)[nH]c2c1,0,0,23.9,0,0,0,46.9
CC(C)n1cc(/C=N/Nc2ccc(Cl)c(C(=O)O)c2)c2ccccc21,-,-,-,-,0,-,-
COc1ccc([C@@H]2CC=C(C(=O)O)[C@H](c3ccccc3F)N2S(=O)(=O)c2ccc(C)cc2)cc1OC,0,0,0,0,0,-,-
Cc1cc(Br)cc(/C=N/NC(=O)c2ccc3c(c2)OCO3)c1O,0,0,29.2,0,0,0,33.9
Cc1nn(CCS(=O)(=O)c2ccc(Cl)cc2)c(C)c1Br,0,0,0,0,-,-,-
Cc1nn(CC(=O)NC(=O)NC2CCCC(C)C2C)c(=O)c(C#N)c1C (stereo unspecified),0,0,24,0,0,0,0
CNC(=S)Nc1ccccc1-c1ccccc1,0,0,0,0,0,-,-
O=C(NNc1c2ccccc2nc2ccccc12)c1ccc(O)cc1,0,0,0,0,0,-,-
Cc1nc(N)sc1-c1csc(Nc2ncccn2)n1,0,0,20,0,0,0,20
Cc1ccc(N=C2C(=O)Nc3ccccc32)cc1C,0,0,0,0,0,-,-
Cc1ccc(NS(=O)(=O)Cc2ccccc2)nc1,0,0,0,0,0,-,-
O=C(Nc1ccc(Cl)c(S(=O)(=O)N2CCCC2)c1)c1cc(=O)[nH]c2ccccc12,0,0,0,0,0,-,-
O=C(O)c1ccc(-c2cccc([N+](=O)[O-])c2)o1,0,0,0,0,0,-,-
O=C(N/N=C/c1cc(Cl)cc([N+](=O)[O-])c1O)c1ccc2c(c1)OCO2,0,0,41.0,0,0,0,47.2
CCN1CCN(C(=O)C2CCN(S(=O)(=O)c3ccc(Br)cc3)CC2)CC1,0,0,19,0,0,0,0
SMILES,ABHD4 inh,SIAE inh,TCR CD3 inh,rCAG binder,HTRA1 inhibitor,BSA TAMRA ctr,TCR-CD3 inh conf
CCOC(=O)C1=CCN(S(=O)(=O)c2cccc(Cl)c2)C1c1cccc(F)c1 (stereo unspecified),0,0,65,0,-,0,0
Cc1noc(C)c1COc1ccc(C(=O)NNC(=O)c2ccccc2O)cc1,0,0,25.0,0,0,0,26.2
COc1ccc([C@H]2CC(=O)C[C@@H](CCn3cc(Cc4ccccc4)nn3)O2)cc1,0,0,23.9,0,-,0,0
O=C(Cn1nc2ccccc2n1)N/N=C/c1cc([N+](=O)[O-])ccc1O,0,0,26.0,0,0,0,26.4
O=C(Nc1cccc(S(=O)(=O)NC2=NCCCCC2)c1)c1cc(-c2ccncc2)nc2ccccc12,0,0,0,0,0,-,-
Cc1cc(C(=O)N/N=C/c2c(CO)cnc(C)c2O)c2ccccc2n1,0,0,23.5,0,0,0,0
O=C(Nc1ccc(Cl)cc1)Nc1ccc(Cl)c(Cl)c1,0,0,22,0,-,0,19
Cc1ccc(Nc2nc(N)nc(CC#N)n2)cc1,0,0,0,0,0,-,-
COC(=O)NNC(=O)COc1ccc(Cl)cc1,-,-,-,-,0,-,-

# Screening results as filed in PubChem BioAssay.
